Measurements gathered from unrelated publications.
Protocols differ between the studies behind these lines.
Organism: Mycobacterium tuberculosis variant bovis BCG
Effect on: microbial growth

c1ccc(COc2ccccc2CNCc2cccnc2)cc1
MIC (ATCC35734 BCG): > 62.5 µM

O=C(Nc1ccc2c(c1)OC(F)(F)O2)Nc1ccc(Cl)c(C(F)(F)F)c1
MIC (BCG): 3 µM

Fc1ccc(COc2ccccc2CNCc2cccnc2)cc1
MIC (ATCC35734 BCG): > 62.5 µM

COc1ccc(C=CC(=O)c2ccc(Cl)cc2Cl)cc1OC
MIC (BCG; 7 days): 200 µg/mL

Fc1ccc(COc2ccccc2CNCc2ccccc2)cc1
MIC (ATCC35734 BCG): > 62.5 µM

CO[C@H]1/C=C/O[C@@]2(C)Oc3c(C)c(O)c4c(O)c(c(/C=N/N5CCN(C)CC5)c(O)c4c3C2=O)NC(=O)/C(C)=C\C=C\[C@H](C)[C@H](O)[C@@H](C)[C@@H](O)[C@@H](C)[C@H](OC(C)=O)[C@@H]1C
MIC (BCG; 6 days): < 0.78 µM

COc1ccc(C=CC(=O)c2ccccc2Br)cc1OC
MIC (BCG; 7 days): 25 µg/mL

CO[C@H]1/C=C/O[C@@]2(C)Oc3c(C)c(O)c4c(O)c(c(/C=N/N5CCN(C)CC5)c(O)c4c3C2=O)NC(=O)/C(C)=C\C=C\[C@H](C)[C@H](O)[C@@H](C)[C@@H](O)[C@@H](C)[C@H](OC(C)=O)[C@@H]1C
MIC (BCG): < 0.2 µg/mL

COc1ccc(C=CC(=O)c2ccccc2Cl)cc1OC
MIC (BCG; 7 days): 12.5 µg/mL

CNC(=O)c1cc(Oc2ccc(NC(=O)Nc3ccc(Cl)c(C(F)(F)F)c3)cc2)ccn1
MIC (BCG): 12.5 µM
